Test results from ChEMBL document CHEMBL4811241, “Revisiting Pyrazolo[3,4-d]pyrimidine Nucleosides as Anti-Trypanosoma cruzi and Antileishmanial Agents” (J Med Chem, 2021).

What was measured:
CYP450 [1] = test: Metabolic stability of the compound in mouse liver microsomes S9 fraction assessed as CYP450-mediated metabolism by measuring parent compound remaining at 5 uM measured after 60 mins in presence of NADPH by UPLC-MS analysis; format: ADME, subcellular; details: read-out: Stabilty
Summary of the method: (§1)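 Compound at 5 μM with 0.5 mg/mL male mouse or pooled human liver microsomes in potassium phosphate buffer; reaction started with 1 mM NADPH. Samples taken at 0, 15, 30 and 60 min and quenched in cold acetonitrile with internal standard. Parent remaining quantified by UPLC-MS/MS in MRM mode and given as % of the 0 min value.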

Trypanosoma cruzi [2] = test: Antitrypanosomal activity against Trypanosoma cruzi strain Y bloodstream trypomastigotes infected in Swiss Webster mouse assessed as reduction in parasitemia at 2.5 mg/kg, po bid for 5 days treatment started at 6 days post-infection in presence of 10 mg/kg, po Benznidazole by light microscopic analysis; format: functional; details: 120 h, time 5 day
Summary of the method: (§2)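 Male Swiss Webster mice, 18–20 g, six per group; only mice with detectable parasitemia treated. Oral gavage for 5 consecutive days (6–10 dpi); test compound given b.i.d. in 10% Tween 80, benznidazole once daily, formulations freshly prepared. Parasitemia counted by light microscopy in 5 μL blood; mortality checked daily to 34 dpi.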

Trypanosoma cruzi [3] = test: Antitrypanosomal activity against intracellular amastigote form of Trypanosoma cruzi Y infected in Swiss Webster mouse cardiomyocytes assessed as inhibition of parasite growth incubated for 48 hrs by Giemsa staining based microscopic analysis; format: functional, organism-based; details: Cardiac muscle cell
Summary of the method: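 Primary 2D mouse embryo cardiac cell cultures, infected for 24 h, then washed and exposed for 48 h at 37 °C to a serial dilution. Cells fixed and stained with Giemsa; infected cells and parasites per infected cell scored in 200 host cells. Activity expressed from the inhibition index; two independent experiments run in duplicate.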

[4] = Cytotoxicity against Swiss Webster mouse 2D cardiomyocytes assessed as reduction in cell viability measured after 48 hrs by PrestoBlue assay; set-up: species or system Cardiac Muscle Cell; details: read-out: LC50
Summary of the method: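 Mouse embryo heart cells as monolayer (2D) or 3D aggregates (25 × 10³ cells/well on 1% agarose). Uninfected cultures exposed 48 h to rising concentrations. Morphology checked by light microscopy; viability read by PrestoBlue; CC₅₀ determined.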

UGT [5] = target: T1, UGT (Homo sapiens, UniProt O60656+O75310+O75795+P06133+P0DTE4+P0DTE5+P16662+P19224+P22309+P22310+P35503+P35504+P36537+P54855+Q6UWM9+Q9BY64+Q9HAW7+Q9HAW8+Q9HAW9); test: Metabolic stability of the compound in human liver microsomes S9 fraction assessed as UGT-mediated metabolism by measuring parent compound remaining at 5 uM measured after 15 mins in presence of UDPGA by UPLC-MS analysis; format: ADME, subcellular; details: read-out: Stabilty
Summary of the method: (§3)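 Compound at 5 μM with 0.5 mg/mL male mouse or pooled human liver microsomes; reaction started with 2 mM UDPGA. Sampled at 0, 15, 30 and 60 min and quenched in cold acetonitrile with internal standard. Parent remaining measured by UPLC-MS/MS (MRM) as % of the 0 min value.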

Trypanosoma cruzi [6] = test: Antitrypanosomal activity against nifurtimox-sensitive Trypanosoma cruzi Tulahuen CL2 infected in Swiss mouse peritoneal macrophages assessed as inhibition of parasite growth measured after 7 days by spectrophotometric analysis; format: functional, organism-based; details: Tulahuen CL2, Peritoneal macrophage, 168 h
Trypanosoma cruzi [7] = test: Antitrypanosomal activity against nifurtimox-sensitive Trypanosoma cruzi Tulahuen CL2 infected in Swiss mouse peritoneal macrophages assessed as inhibition of parasite growth measured after 7 days in presence of ABC transporter inhibitor, probenecid by spectrophotometric analysis; format: functional, organism-based; details: Tulahuen CL2, Peritoneal macrophage, 168 h
Summary of the method: (§4)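 Macrophage-hosted 7-day assay read with CPRG at 540 nm, with compound given together with an ABC transporter inhibitor: cyclosporine A 2 μM, probenecid 700 μM or verapamil 8 μM. IC50 from % reduction versus infected controls.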

CYP450 [8] = test: Metabolic stability of the compound in mouse liver microsomes S9 fraction assessed as CYP450-mediated metabolism by measuring parent compound remaining at 5 uM measured after 30 mins in presence of NADPH by UPLC-MS analysis; format: ADME, subcellular; details: read-out: Stabilty; summary of the method: as §1
Trypanosoma cruzi [9] = test: Antitrypanosomal activity against nifurtimox-sensitive Trypanosoma cruzi Tulahuen CL2 infected in Swiss mouse peritoneal macrophages assessed as inhibition of parasite growth measured after 7 days in presence of ABC transporter inhibitor, verapamil by spectrophotometric analysis; format: functional, organism-based; details: Tulahuen CL2, Peritoneal macrophage, 168 h; summary of the method: as §4
UGT [10] = test: Metabolic stability of the compound in mouse liver microsomes S9 fraction assessed as UGT-mediated metabolism by measuring parent compound remaining at 5 uM measured after 60 mins in presence of UDPGA by UPLC-MS analysis; format: ADME, subcellular; details: read-out: Stabilty; summary of the method: as §3
UGT [11] = target: T1, UGT; test: Metabolic stability of the compound in human liver microsomes S9 fraction assessed as UGT-mediated metabolism by measuring parent compound remaining at 5 uM measured after 60 mins in presence of UDPGA by UPLC-MS analysis; format: ADME, subcellular; details: read-out: Stabilty; summary of the method: as §3
CYP450 [12] = target: T2, CYP450 (Homo sapiens, UniProt P04798+P05177+P05181+P08684+P10632+P10635+P11509+P11712+P13584+P20813+P20815+P20853+P24462+P24903+P33260+P33261+P51589+P78329+P98187+Q02928+Q08477+Q16678+Q16696+Q5TCH4+Q6VVX0+Q7Z449+Q8TAV3+Q96SQ9+Q9HB55); test: Metabolic stability of the compound in human liver microsomes S9 fraction assessed as CYP450-mediated metabolism by measuring parent compound remaining at 5 uM measured after 15 mins in presence of NADPH by UPLC-MS analysis; format: ADME, subcellular; details: read-out: Stabilty; summary of the method: as §1
[13] = Selectivity index, ratio of CC50 for human MRC-5 SV2 cells to IC50 for antitrypanosomal activity against nifurtimox-sensitive Trypanosoma cruzi Tulahuen CL2 infected in human MRC-5 SV2 cells; format: toxicity, cell-based; details: read-out: Ratio CC50/IC50
Summary of the method: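 Ratio of MRC-5SV2 CC50 (3-day resazurin assay) to IC50 against T. cruzi amastigotes in MRC-5SV2 cells (7-day CPRG assay).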

CYP450 [14] = target: T2, CYP450; test: Metabolic stability of the compound in human liver microsomes S9 fraction assessed as CYP450-mediated metabolism by measuring parent compound remaining at 5 uM measured after 60 mins in presence of NADPH by UPLC-MS analysis; format: ADME, subcellular; details: read-out: Stabilty; summary of the method: as §1
Trypanosoma cruzi [15] = test: Antitrypanosomal activity against Trypanosoma cruzi Y bloodstream trypomastigotes assessed as inhibition of parasite growth incubated for 24 hrs by light microscopy; format: functional, organism-based
Trypanosoma cruzi [16] = test: Antitrypanosomal activity against Trypanosoma cruzi strain Y bloodstream trypomastigotes infected in Swiss Webster mouse assessed as reduction in parasitemia at 25 mg/kg, po bid for 5 days treatment started at 6 days post-infection and measured at 8 days post-infection by light microscopic analysis; format: functional; details: 48 h, time 2 day; summary of the method: as §2
Trypanosoma cruzi [17] = test: Antitrypanosomal activity against nifurtimox-sensitive Trypanosoma cruzi Tulahuen CL2 infected in human MRC-5 SV2 cells assessed as inhibition of parasite growth measured after 7 days by spectrophotometric analysis; format: functional, organism-based; details: Tulahuen CL2, MRC-5 SV2, 168 h
[18] = Selectivity index, ratio of LC50 for cytotoxicity against Swiss Webster mouse 2D cardiomyocytes to IC50 for antitrypanosomal activity against intracellular amastigote form of Trypanosoma cruzi Y infected in Swiss Webster mouse cardiomyocytes; format: toxicity, cell-based; details: read-out: Ratio LC50/IC50
Summary of the method: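 Ratio of cardiac-cell CC₅₀ to Y-strain amastigote IC₅₀. Cardiac cultures were infected after 24 h plating for 24 h with bloodstream trypomastigotes (10:1 parasite/host). After washing, cells were treated 48 h at 37 °C with a serial dilution. Cells were then Giemsa-stained, with infection and parasites per cell scored in 200 cells. Two independent experiments were run in duplicate.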

**Q.** Which remaining at 1 h, 5 µM (CYP450 [1]) does the source give for Nc1ncnc2c1c(-c1ccc(Cl)cc1)nn2[C@@H]1O[C@H](CO)[C@@H](O)[C@H]1O here?
**A.** The remaining at 1 h, 5 µM was 108%.

**Q.** And the inhibition in vivo at 2.5 mg/kg (Trypanosoma cruzi [2])?
**A.** The inhibition in vivo at 2.5 mg/kg was 71%.

**Q.** What about the IC50 (Trypanosoma cruzi [3]) of the same compound?
**A.** The IC50 was 0.26 µM.

**Q.** What about the CC50 at 48 h [4] of the same compound?
**A.** The CC50 at 48 h was 500 µM.

**Q.** And the remaining at 0.25 h, 5 µM (UGT [5])?
**A.** Its remaining at 0.25 h, 5 µM is 100%.

**Q.** What about the IC50 (Trypanosoma cruzi [6]) of the same compound?
**A.** Its IC50 is greater than 64 µM.

**Q.** And the IC50 (Trypanosoma cruzi [7])?
**A.** Its IC50 is greater than 64 µM.

**Q.** What about the remaining at 0.5 h, 5 µM (CYP450 [8]) of the same compound?
**A.** The remaining at 0.5 h, 5 µM was 103%.

**Q.** And the IC50 (Trypanosoma cruzi [9])?
**A.** Its IC50 is greater than 64 µM.

**Q.** What about the remaining at 1 h, 5 µM (UGT [10]) of the same compound?
**A.** Its remaining at 1 h, 5 µM is 115%.

**Q.** What about the remaining at 1 h, 5 µM (UGT [11]) of the same compound?
**A.** The remaining at 1 h, 5 µM was 104%.

**Q.** What about the remaining at 0.25 h, 5 µM (CYP450 [12]) of the same compound?
**A.** The remaining at 0.25 h, 5 µM was 102%.

**Q.** And the selectivity ratio [13]?
**A.** The selectivity ratio was greater than 197.

**Q.** What about the remaining at 1 h, 5 µM (CYP450 [14]) of the same compound?
**A.** Its remaining at 1 h, 5 µM is 101%.

**Q.** What about the IC50 (Trypanosoma cruzi [15]) of the same compound?
**A.** The IC50 was greater than 81 µM.

**Q.** What about the inhibition in vivo at 25 mg/kg (Trypanosoma cruzi [16]) of the same compound?
**A.** Its inhibition in vivo at 25 mg/kg is 99%.

**Q.** And the IC50 (Trypanosoma cruzi [17])?
**A.** Its IC50 is 0.32 µM.

**Q.** And the selectivity ratio [18]?
**A.** Its selectivity ratio is greater than 1900.
